Published values collected from several papers.
Each line is one published result; the experiments were not run side by side.
TNKS: Poly [ADP-ribose] polymerase tankyrase-1 (TNKS, Homo sapiens, UniProt O95271)
NTRK3: NT-3 growth factor receptor (NTRK3, Homo sapiens, UniProt Q16288)

With CCN(c1cc(C#CCN2CCOCC2)cc(C(=O)NCc2c(C)cc(C)[nH]c2=O)c1C)[C@H]1CC[C@H](N(C)CCOC)CC1 the inhibition was 13% (Histone-lysine N-methyltransferase SMYD3 (SMYD3, Homo sapiens, UniProt Q9H7B4); enzyme activity, inhibitor; 1 µM).
COC(=O)c1c(O)ccc(O)c1C(=O)c1c(O)cc2c(c1O)[C@@H]1C=C[C@@]3(C2)[C@@H](OC(C)=O)c2cc(C)cc(O)c2C(=O)C3(O)C1=O (some centres unmarked) has an inhibition of 67% (PSMB6/PSMB5/PSMB7 (Homo sapiens, UniProt P28072+P28074+Q99436); enzyme activity in cells, inhibitor; MCF7; 20 µg/mL).
The inhibition of CN(C)C1CCN(CC#Cc2nn(C3CCCC3)c3nc(NCc4ccccc4)ncc23)C1 (centres unmarked) is reported as 5% (RAC-alpha serine/threonine-protein kinase (AKT1, Homo sapiens, UniProt P31749); enzyme activity, inhibitor, FRET; 1 µM).
C[C@H]1C[C@@H](N2C(=N)N[C@](C)(c3cccc(Nc4ccc(C5CC5)nc4)c3Cl)CC2=O)CCO1 has an inhibition of 86% (Cathepsin E (CTSE, Homo sapiens, UniProt P14091); enzyme activity, inhibitor; 10 µM).
COc1ccc(C(N)=O)cc1NC(=O)c1cccc(-c2cnc3[nH]c(=O)n(C)c3c2)c1 has an inhibition of 0% (TNKS; enzyme activity, inhibitor; 0.1 µM).
O=C(Nc1ccc2[nH]ncc2c1)c1cccc(NC(=S)Nc2ccc(C(F)(F)F)cc2)c1 gave an inhibition of 17.3% (NTRK3; enzyme activity, inhibitor, FRET; 1 µM).
CC1=C(/C=C/C(C)=C/C=C/C(C)=C/CO)C(C)(C)CCC1 has an inhibition of 46% (Prothrombin (Rattus norvegicus, UniProt P18292); enzyme activity, inhibitor; 200 µg/mL).
For Ic1cccc2cnccc12, the inhibition was 7% (TNKS; enzyme activity, inhibitor; 10 µM).
With OCc1cc(C(O)CNCCCCCCOCCCCc2ccccc2)ccc1O (centres unmarked) the inhibition was 11% (C-X-C chemokine receptor type 4 (CXCR4, Homo sapiens, UniProt P61073); calcium signal, antagonist; U87.CD4.CXCR4; 4 µM).
With CCN(CC)CCNC(=O)c1c(C)[nH]c(/C=C2\C(=O)Nc3ccc(F)cc32)c1C the inhibition was 11% (Dual specificity mitogen-activated protein kinase kinase 7 (MAP2K7, Homo sapiens, UniProt O14733); enzyme activity, inhibitor; 0.3 µM).
For O=C(Nc1ccc(C(F)(F)F)cc1)Nc1cccc(C(=O)Nc2ccc3[nH]ncc3c2)c1, the inhibition was 13.5% (NTRK3; enzyme activity, inhibitor, FRET; 1 µM).
